In experiment [1] the test system is Calu-3. The experiment in a line: Cytotoxicity against human Calu3 cells after 96 hrs by Cell Titer Glo assay. In kind it is functional, cell-based. The conditions noted are these: Calu-3, 96 h. Summed up: (§1)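 Cells were grown in RPMI/L-glutamine with penicillin 1000 U/ml, streptomycin 1 mg/mL and 5% FBS, humidified, at 37 °C and 5% CO2. They were seeded in 384-well plates at 750 (Calu-3) or 500 (H2887) cells/well and left overnight. Compounds in DMSO were added at 50 μM to 1 nM final, with 0.5% DMSO final. After 96 h, CellTiter-Glo was added, plates sat 10 min at room temperature, and luminescence was normalized to DMSO-only wells.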
Background: Cellular ATP, detected with luciferase, serves as a proxy for viable cell number.

Experiment [2] in a line: Cytotoxicity against human NCI-H2887 cells after 96 hrs by Cell Titer Glo assay. It is filed as functional, cell-based. To be noted: NCI-H2887, 96 h. The method, boiled down: as §1
Experiment [3] has as its system C127. In words: Epigenetic modulation in mouse C127 cells expressing CMV promoter assessed as induction of GFP expression at 10 uM after 24 hrs by LDR assay.
For experiment [4], the system named is C127. In words: Epigenetic modulation in mouse C127 cells expressing CMV promoter assessed as induction of GFP expression at 1 uM after 24 hrs by LDR assay.

Each structure is given as a SMILES string. Active and inactive are the calls of the source. The rule behind the calls is not given here.

The term IC50 denotes the midpoint of a concentration-inhibition curve. A higher IC50 goes with lower potency. For `Cc1c(O)c(CCC(C)C)c2c3c1OC(C)(C)N=C3c1cccc(O)c1C2=O`, the IC50 in experiment [1] and in experiment [2] was more than 50 µM throughout.
For the compound `Cc1cc2c(c(O)c1C(=O)CCC(C)C)C(=O)c1c(O)cccc1C2=O` [GALVAQUINONE A], the IC50 in experiment [1] and in experiment [2] was more than 50 µM throughout. Further, in experiment [3], the outcome was Active.
In the case of `Cc1c(O)c2c(c(O)c1C(=O)CCC(C)C)C(=O)c1c(O)cccc1C2=O` [GALVAQUINONE B], the IC50 in experiment [1] is 12.2 µM; in experiment [2] it was 5 µM. Further, the outcome in experiment [4] and in experiment [3] was Active.
On to `Cc1c(O)c(C(=O)CC(C)C)c2c(c1O)C(=O)c1cccc(O)c1C2=O` [GALVAQUINONE C], for which the IC50 in experiment [1] and in experiment [2] was more than 50 µM in each case.
With `Cc1cc(O)c2c(c1O)C(=O)c1cccc(O)c1C2=O` [ISLANDICIN], the IC50 in experiment [1] and in experiment [2] was more than 50 µM in each case.
Regarding `Cc1c(O)c(CCC(C)C)c2c(c1O)C(=O)c1cccc(O)c1C2=O` [LUPINACIDIN A], the IC50 in experiment [1] stood at 8.8 µM; in experiment [2], 3.1 µM.
